We go through 19 compounds from ChEMBL document CHEMBL3734693, “Discovery of potent, selective, and orally bioavailable inhibitors of interleukin-1 receptor-associate kinase-4” (Bioorg Med Chem Lett, 2015).

Broadly, the Ki is the dissociation constant of the complex between target and ligand, obtained from inhibition or displacement. What is called IC50 is the concentration that gives 50% inhibition. Usually solubility stands for the concentration that dissolves in the medium under given conditions. For orientation: half-life means the time in which the quantity being followed falls by half. A high value points to slow loss. What is called AUC is concentration integrated over time. Higher therefore signals high exposure. As usually defined, the bioavailability is dose-corrected exposure relative to a reference, in per cent. Low readings indicate little systemic uptake, high ones much systemic uptake.

Structures are written as SMILES. Values after ≈ are worked out from the molar mass of the structure shown.

The target in series [1] is T1, Interleukin-1 receptor-associated kinase 4 (Homo sapiens, UniProt Q9NWZ3).
T1 sequence (Q9NWZ3 whole entry): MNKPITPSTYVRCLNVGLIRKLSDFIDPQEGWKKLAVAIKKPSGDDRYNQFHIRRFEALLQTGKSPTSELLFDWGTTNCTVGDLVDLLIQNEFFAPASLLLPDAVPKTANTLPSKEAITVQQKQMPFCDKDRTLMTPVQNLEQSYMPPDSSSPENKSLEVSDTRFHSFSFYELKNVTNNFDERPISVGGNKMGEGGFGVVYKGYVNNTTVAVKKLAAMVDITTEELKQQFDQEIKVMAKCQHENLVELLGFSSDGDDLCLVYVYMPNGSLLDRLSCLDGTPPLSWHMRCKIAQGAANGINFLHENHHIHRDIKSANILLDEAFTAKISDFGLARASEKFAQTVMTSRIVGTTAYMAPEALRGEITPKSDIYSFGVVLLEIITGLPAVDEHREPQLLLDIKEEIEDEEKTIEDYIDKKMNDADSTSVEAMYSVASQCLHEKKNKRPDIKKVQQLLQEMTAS
The experiment in a line: Inhibition of recombinant full length IRAK-4 (unknown origin) using the biotinylated substrate RRRVTSPARRS by chemiluminescent ELISA.

In series [2] the target is Interleukin-1 receptor-associated kinase 1 (Homo sapiens, UniProt P51617). The experiment in a line: Inhibition of IRAK-1 (unknown origin).
In series [3] the target is T2, Mitogen-activated protein kinase kinase kinase 7 (Homo sapiens, UniProt O43318).
T2 sequence (O43318 whole entry): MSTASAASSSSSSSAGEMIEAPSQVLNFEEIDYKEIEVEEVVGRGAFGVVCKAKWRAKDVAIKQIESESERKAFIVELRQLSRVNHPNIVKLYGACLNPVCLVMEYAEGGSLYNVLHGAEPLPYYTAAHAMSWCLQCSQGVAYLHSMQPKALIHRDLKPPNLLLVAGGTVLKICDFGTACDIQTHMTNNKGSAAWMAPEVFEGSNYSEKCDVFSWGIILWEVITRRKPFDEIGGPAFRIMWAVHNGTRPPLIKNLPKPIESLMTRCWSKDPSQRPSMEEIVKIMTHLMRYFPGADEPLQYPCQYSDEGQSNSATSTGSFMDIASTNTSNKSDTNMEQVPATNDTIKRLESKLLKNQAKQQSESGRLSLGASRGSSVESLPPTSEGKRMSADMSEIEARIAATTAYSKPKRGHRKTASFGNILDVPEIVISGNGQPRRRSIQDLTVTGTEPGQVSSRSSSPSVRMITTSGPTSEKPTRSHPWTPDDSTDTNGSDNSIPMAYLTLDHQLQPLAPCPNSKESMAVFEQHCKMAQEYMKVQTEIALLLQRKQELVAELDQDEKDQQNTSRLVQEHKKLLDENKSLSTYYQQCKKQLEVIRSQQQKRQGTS
As to the kind of experiment: Inhibition of TAK1 (unknown origin).

The nature of series [4]: Inhibition of Interleukin-1 induced Nuclear factor-kappa-B activation in primary human monocyte by electrophoretic mobility shift assay. (In general: Mobility shift assays separate free from complexed probe on a gel.)
Series [5] is filed under the species Homo sapiens. The experiment in a line: Ratio of Ki for IRAK-1 (unknown origin) to Ki for recombinant full length IRAK-4 (unknown origin).
Series [6] is filed under the species Homo sapiens. The experiment in a line: Ratio of Ki for TAK1 (unknown origin) to Ki for recombinant full length IRAK-4 (unknown origin).
Series [7] can be described thus: Solubility of the compound at pH 7.4. The series is classed as physicochemical. Conditions: buffer.
Series [8] is described as follows: Permeability of the compound. The series is classed as ADME. Conditions: not told; read-out: permeability.
Series [9] can be described thus: Clearance in rat at 0.5 mg/kg, iv and 2 mg/kg, po. Conditions: in vivo. The series is classed as ADME, organism-based. In outline: (§1)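 Rats were given the compound intravenously at 0.5 mg/kg and orally at 2.0 mg/kg. Clearance, half-life, AUC and oral bioavailability were determined from these two dosings.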
Series [10] in a line: Half-life in rat at 0.5 mg/kg, iv and 2 mg/kg, po. The settings on record: in vivo. The class given is ADME, organism-based. In outline:
as §1

The test system of series [11] is Rattus norvegicus. As to the kind of experiment: AUC in rat at 0.5 mg/kg, iv and 2 mg/kg, po. The settings on record: in vivo. The series is classed as ADME, organism-based. In short, it runs like this: as §1
The nature of series [12]: Oral bioavailability in rat at 2 mg/kg. The series is classed as ADME, organism-based. The settings on record: in vivo. In outline:
as §1

For series [13], the species on record is Homo sapiens. As to the kind of experiment: Selectivity for recombinant IRAK-4 (unknown origin) over PKA (unknown origin).
The species named for series [14] is Homo sapiens. As to the kind of experiment: Selectivity for recombinant IRAK-4 (unknown origin) over PKC (unknown origin).
Series [15] is filed under the species Homo sapiens. The experiment in a line: Selectivity for recombinant IRAK-4 (unknown origin) over CDK2 (unknown origin).
The species named for series [16] is Homo sapiens. As to the kind of experiment: Selectivity for recombinant IRAK-4 (unknown origin) over CaMK (unknown origin).
Series [17] is filed under the species Homo sapiens. The experiment in a line: Selectivity for recombinant IRAK-4 (unknown origin) over Akt1 (unknown origin).
The species entered for series [18] is Homo sapiens. As to the kind of experiment: Selectivity for recombinant IRAK-4 (unknown origin) over EGFRK (unknown origin).
For series [19], the species on record is Homo sapiens. The experiment in a line: Selectivity for recombinant IRAK-4 (unknown origin) over pp60SRC (unknown origin).
The species entered for series [20] is Homo sapiens. As to the kind of experiment: Selectivity for recombinant IRAK-4 (unknown origin) over LCK (unknown origin).

Sequence of Interleukin-1 receptor-associated kinase 1 (P51617 whole entry): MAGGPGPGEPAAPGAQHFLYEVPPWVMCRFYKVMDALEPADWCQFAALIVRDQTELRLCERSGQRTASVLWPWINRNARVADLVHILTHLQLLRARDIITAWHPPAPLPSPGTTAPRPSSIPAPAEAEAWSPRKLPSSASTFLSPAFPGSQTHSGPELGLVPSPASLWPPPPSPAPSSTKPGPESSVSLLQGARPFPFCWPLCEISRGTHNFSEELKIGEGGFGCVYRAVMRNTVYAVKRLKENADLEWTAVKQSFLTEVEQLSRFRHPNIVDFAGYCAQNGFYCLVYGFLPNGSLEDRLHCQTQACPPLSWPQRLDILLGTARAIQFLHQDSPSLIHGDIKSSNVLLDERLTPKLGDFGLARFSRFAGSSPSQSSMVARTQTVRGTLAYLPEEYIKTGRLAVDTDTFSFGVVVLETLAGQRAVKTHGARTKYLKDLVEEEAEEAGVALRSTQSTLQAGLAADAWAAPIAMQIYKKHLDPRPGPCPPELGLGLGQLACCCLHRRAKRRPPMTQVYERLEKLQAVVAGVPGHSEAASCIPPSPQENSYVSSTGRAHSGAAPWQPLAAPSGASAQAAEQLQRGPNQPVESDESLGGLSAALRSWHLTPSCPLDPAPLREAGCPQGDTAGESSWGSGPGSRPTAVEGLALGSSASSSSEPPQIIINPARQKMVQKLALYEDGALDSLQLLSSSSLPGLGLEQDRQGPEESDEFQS

Take `O=C(Nc1nc2cc(F)ccc2n1[C@H]1CC[C@H](CO)CC1)c1cccc([N+](=O)[O-])c1`: the Ki in [1] came to 6.4 nM.

`O=C(Nc1nc2cc(F)ccc2n1[C@H]1CC[C@H](O)CC1)c1cccc([N+](=O)[O-])c1`: in series [1], the inhibitory constant (Ki) was found to be 6.5 nM.

As for `O=C(Nc1nc2cc(CN3CCCCC3)ccc2n1-c1ccccc1)c1cccc([N+](=O)[O-])c1`, the results for the Ki in series [1], in series [2] and in series [3] were 8.2 nM, 374 nM and 800 nM, respectively. The IC50 in series [4] was determined as 100 nM.

Consider `CC(C)(C)C(=O)Nc1ccc2c(c1)nc(NC(=O)c1cccc(C(F)(F)F)c1)n2[C@H]1CC[C@@H](CO)CC1`, for which the Ki was determined as 0.34 nM in series [1] and 2500 nM in series [3]. The IC50 in series [4] was 100 nM.

For `O=C(Nc1nc2cc(CN3CCCCC3)ccc2n1[C@H]1CC[C@H](O)CC1)c1cccc([N+](=O)[O-])c1`, the results for the inhibitory constant (Ki) in [1], in [2] and in series [3] were 2.8 nM, 18 nM and 15 nM, respectively. For the same compound, the Ratio Ki in [5] was found to be 6.4; in [6], 5.3. This compound also displayed a solubility in series [7] of more than 50 µg/mL. The Papp in [8] turned out to be 6.6 ×10⁻⁶ cm/s. The compound also showed a clearance in [9] of 41.7 mL/min/kg. The compound further gave a half-life in series [10] of 2.1 h. In addition, the exposure (AUC) in series [11] came to 124 ng·h/mL. The same compound displayed a bioavailability in series [12] of 16%. In addition, the Selectivity ratio in series [13], in series [14], in series [15], in [16], in [17] and in series [18] was more than 100 each time. The Selectivity ratio in series [19] and in series [20] was more than 100 each time.

As to `O=C(Nc1nc2cc(F)ccc2n1[C@H]1CC[C@@H](CO)C1)c1cccc([N+](=O)[O-])c1`, in series [1], the Ki was 7.8 nM.

With `O=C(Nc1nc2cc(F)ccc2n1[C@H]1CC[C@H](CO)C1)c1cccc([N+](=O)[O-])c1`, in series [1], the inhibition constant Ki came out at 11 nM.

As to `O=C(Nc1nc2cc(CN3CCCCC3)ccc2n1[C@H]1CC[C@@H](CO)CC1)c1cccc(C(F)(F)F)c1`, the figures for the Ki in series [1], in series [2] and in series [3] were 0.42 nM, 72 nM and 130 nM, respectively. The concentration for half-maximal inhibition (IC50) in series [4] is less than 100 nM.

`O=C(Nc1nc2cc(CN3CCCCC3)ccc2n1[C@H]1CC[C@@H](CO)CC1)c1cccc([N+](=O)[O-])c1`: the Ki in series [1] turned out to be 0.7 nM; in series [2], 48 nM; in series [3] it was 30 nM. For the same compound, the Ratio Ki in [5] worked out at 68; in [6], 43. The compound further showed a clearance in series [9] of 40 mL/min/kg. Also, the half-life in series [10] is 4.8 h. Besides, the AUC in [11] was 84 ng·h/mL. Moreover, the bioavailability in series [12] was determined as 10%.

For `O=C(Nc1nc2cc(CO)ccc2n1[C@H]1CC[C@H](O)CC1)c1cccc([N+](=O)[O-])c1`, the inhibitory constant (Ki) in [1] was 11 nM. This compound yielded a solubility in series [7] of 4.9 µg/mL (≈ 11.9 µM). In addition, in [8], the Papp was less than 1 ×10⁻⁶ cm/s.

Turning to `O=C(Nc1nc2cc(CN3CCCC3=O)ccc2n1[C@H]1CC[C@H](O)CC1)c1cccc([N+](=O)[O-])c1`, in series [1], the Ki was determined as 0.5 nM. Further, the concentration in solution in series [7] (solubility) came to 0.8 µg/mL (≈ 1.68 µM). The Papp in [8] was less than 1 ×10⁻⁶ cm/s.

As for `O=C(Nc1nc2cc(F)ccc2n1[C@H]1CC[C@@H](CO)CC1)c1cccc([N+](=O)[O-])c1`, the inhibitory constant (Ki) in series [1] stood at 1.6 nM.

With `O=C(Nc1nc2cc(CN3CCCCC3)ccc2n1-c1ccc(CCO)cc1)c1cccc(C(F)(F)F)c1`, the Ki came out at 1.3 nM in series [1], 12 nM in series [2] and 700 nM in series [3]. The 50% inhibitory concentration (IC50) in series [4] was less than 100 nM. For the same compound, in [9], the clearance was 36.7 mL/min/kg. In [10], this compound showed a half-life of 1.3 h. This compound also came in with an area under the curve (AUC) in series [11] of 175 ng·h/mL. Further, in series [12], the bioavailability came out at 19%.

As to `O=C(Nc1nc2cc(CN3CCCCC3)ccc2n1-c1ccccc1)c1cccc(C(F)(F)F)c1`, the values for the inhibition constant Ki in [1], in [2] and in series [3] were 2.8 nM, 608 nM and 2500 nM, respectively. The IC50 in series [4] worked out at 300 nM. The clearance in [9] was 9 mL/min/kg. Besides, in series [10], the half-life was 23.7 h. In series [11], this compound registered an AUC of 1020 ng·h/mL. Moreover, the bioavailability in series [12] came to 46%.

For `O=C(Nc1nc2ccc(CO)cc2n1[C@H]1CC[C@@H](CO)CC1)c1cccc(C(F)(F)F)c1`, the inhibition constant Ki in series [1] was determined as 0.48 nM; in series [3], 1300 nM. Moreover, in series [4], the IC50 was less than 100 nM.

In the case of `O=C(Nc1nc2ccc(F)cc2[nH]1)c1cccc([N+](=O)[O-])c1`, the Ki in series [1] was found to be 4500 nM.

In the case of `O=C(Nc1nc2cc(F)ccc2n1CCCO)c1cccc([N+](=O)[O-])c1`, in series [1], the inhibitory constant (Ki) came out at 38.5 nM.

In the case of `CC(C)(C)C(=O)Oc1ccc2c(c1)nc(NC(=O)c1cccc([N+](=O)[O-])c1)n2-c1ccc(CCCO)cc1`, the IC50 came to 150 nM in series [1] and 900 nM in series [2].

`O=C(Nc1nc2cc(CN3CCOCC3)ccc2n1[C@H]1CC[C@H](O)CC1)c1cccc([N+](=O)[O-])c1`: the Ki in series [1] worked out at 3.8 nM. The same compound showed a solubility in series [7] of 29 µg/mL (≈ 60.5 µM). Also, the Papp in [8] is less than 1 ×10⁻⁶ cm/s.
